Data set [1] has as its system HFF. The data set can be described thus: Cytotoxicity against HFF cells assessed as reduction in cell viability up to 5 uM after 72 hrs by CellTiter96 AQueous one solution cell proliferation assay. In kind it is cell-based. To be noted: human. Put shortly:
(§1)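 Cells in RPMI with 5% fetal calf serum, glutamine, nonessential amino acids, pyruvate, HEPES, 2-mercaptoethanol and antibiotics. Seeded at 10 000 (LNCaP) or 5000 (others) and grown overnight at 37 °C, then exposed to compound in DMSO, triplicate wells, 72 h. Read by MTS at 490 nm after 2 h. % cytotoxicity = (A medium − A treatment)/A medium × 100.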

For data set [2], the system named is M14. As to the kind of experiment: Cytotoxicity against human M14 cells assessed as reduction in cell viability up to 5 uM after 72 hrs by CellTiter96 AQueous one solution cell proliferation assay. In kind it is functional, cell-based. Put shortly:
(§2)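 Melanoma cells in DMEM-based medium (5% fetal calf serum, glutamine, nonessential amino acids, pyruvate, HEPES, 2-mercaptoethanol, antibiotics). 5000 cells were grown overnight at 37 °C, then exposed to compound in DMSO in triplicate wells for 72 h. MTS absorbance at 490 nm after 2 h. % cytotoxicity = (A medium − A treatment)/A medium × 100.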

In data set [3] the test system is CWR22R. The data set can be described thus: Cytotoxicity against human 22Rv1 cells assessed as reduction in cell viability up to 5 uM after 72 hrs by CellTiter96 AQueous one solution cell proliferation assay. In kind it is functional, cell-based. Put shortly:
as §1

In data set [4] the test system is SK-MEL-28. As to the kind of experiment: Cytotoxicity against human SK-MEL-28 cells assessed as reduction in cell viability up to 5 uM after 72 hrs by CellTiter96 AQueous one solution cell proliferation assay. The class given is functional, cell-based. The essentials:
as §2

The subject of data set [5] is ACHN. As to the kind of experiment: Cytotoxicity against human ACHN cells assessed as reduction in cell viability up to 5 uM after 72 hrs by CellTiter96 AQueous one solution cell proliferation assay. The class given is functional, cell-based. Put shortly:
as §1

Data set [6] relates to LNCaP. As to the kind of experiment: Cytotoxicity against human LNCAP cells assessed as reduction in cell viability up to 5 uM after 72 hrs by CellTiter96 AQueous one solution cell proliferation assay. The class given is functional, cell-based. The essentials:
as §1

Drawing on ChEMBL document CHEMBL4190220, “Withanolides from Aeroponically Grown Physalis peruviana and Their Selective Cytotoxicity to Prostate Cancer and Renal Carcinoma Cells” (J Nat Prod, 2017), this text covers Activity for 14 compounds.

Activity calls are given as the source filed them. The calls are words filed in the database; no cut-off is given here.

Take `CC1=C(C)C(=O)O[C@@H]([C@](C)(O)[C@]2(O)CC[C@@]3(O)[C@@H]4C[C@H](Cl)[C@]5(O)CC=CC(=O)[C@]5(C)[C@H]4CC[C@]23C)C1`: in data set [1], the Activity result is “Non-Toxic”. The result in data set [2], in data set [3], in data set [4], in data set [5] and in data set [6] was inactive.
Consider `C[C@H]1C(=O)OC[C@H]1C[C@@H](O)[C@](C)(O)[C@]1(O)CC[C@@]2(O)[C@@H]3C[C@H]4O[C@]45CC=CC(=O)[C@]5(C)[C@H]3CC[C@]12C`, for which the Activity entry in data set [1] was “Non-Toxic”. The result in data set [2], in data set [3], in data set [4], in data set [5] and in data set [6] was inactive.
For the compound `CC1=C(C)C(=O)O[C@@H]([C@](C)(O)C2=CC[C@@]3(O)[C@@H]4C[C@H]5O[C@]56CC=CC(=O)[C@]6(C)[C@H]4CC[C@]23C)C1`, the Activity entry in data set [1] is listed as “Non-Toxic”. Moreover, the outcome in data set [2], in data set [3], in data set [4], in data set [5] and in data set [6] was inactive.
Regarding `C[C@H]1C(=O)OC[C@H]1C[C@@H](O)[C@](C)(O)[C@]1(O)CC[C@@]2(O)[C@@H]3CC=C4CC=CC(=O)[C@]4(C)[C@H]3CC[C@]12C`, the Activity result in data set [1] is given as “Non-Toxic”. Moreover, the outcome in data set [2], in data set [3], in data set [4], in data set [5] and in data set [6] was inactive.
Consider `C[C@H]1C(=O)OC[C@H]1C[C@@H](O)[C@](C)(O)[C@@]1(O)CC[C@@]2(O)[C@@H]3CC=C4CC=CC(=O)[C@]4(C)[C@H]3CC[C@]12C`, for which, in data set [1], the Activity entry is given as “Non-Toxic”. In addition, the result in data set [2], in data set [3], in data set [4], in data set [5] and in data set [6] was inactive.
Consider `CC1=C(C)C(=O)O[C@@H]([C@](C)(O)C2=CC[C@@]3(O)[C@@H]4C[C@H]5O[C@]56[C@@H](O)C=CC(=O)[C@]6(C)[C@H]4CC[C@]23C)C1`, for which, in data set [1], the Activity entry is on record as “Non-Toxic”. Moreover, the result in data set [2], in data set [3], in data set [4], in data set [5] and in data set [6] was inactive.
Turning to `CC1=C(C)C(=O)O[C@@H]([C@](C)(O)[C@]2(O)CC[C@@]3(O)[C@@H]4C[C@@H](O)[C@@]5(O)CC=CC(=O)[C@]5(C)[C@H]4CC[C@]23C)C1`, in data set [1], the Activity entry was “Non-Toxic”. Moreover, the result in data set [2], in data set [3], in data set [4], in data set [5] and in data set [6] was inactive.
For `C[C@H]1C(=O)OC[C@H]1C[C@@H](O)[C@](C)(O)[C@H]1CC[C@@]2(O)[C@@H]3CC=C4CC=CC(=O)[C@]4(C)[C@H]3CC[C@]12C`, in data set [1], the Activity result is “Non-Toxic”. The outcome in data set [2], in data set [3], in data set [4], in data set [5] and in data set [6] was inactive.
As for `C[C@H]1C(=O)OC[C@H]1C[C@@H](O)[C@](C)(O)[C@]1(O)CC[C@@]2(O)[C@@H]3CC=C4C=CCC(=O)[C@]4(C)[C@H]3CC[C@]12C`, in data set [1], the Activity result was “Non-Toxic”. The result in data set [2], in data set [3], in data set [4], in data set [5] and in data set [6] was inactive.
With `CC1=C(C)C(=O)O[C@@H]([C@](C)(O)[C@]2(O)CC[C@@]3(O)[C@@H]4C[C@H](Cl)[C@]5(O)[C@@H](O)C=CC(=O)[C@]5(C)[C@H]4CC[C@]23C)C1`, the Activity entry in data set [1] is “Non-Toxic”. Also, the result in data set [2], in data set [3], in data set [4], in data set [5] and in data set [6] was inactive.
In the case of `C[C@H]1C(=O)OC[C@H]1C[C@@H](O)[C@](C)(O)C1=CC[C@H]2[C@@H]3C[C@H]4O[C@]45CC=CC(=O)[C@]5(C)[C@H]3CC[C@]12C`, in data set [1], the Activity entry is “Non-Toxic”. Besides, the outcome in data set [2], in data set [3], in data set [4], in data set [5] and in data set [6] was inactive.
In the case of `CC1=C(C)[C@H](O)[C@H]([C@](C)(O)[C@H]2CC[C@@]3(O)[C@@H]4C[C@H]5O[C@]56CC=CC(=O)[C@]6(C)[C@H]4CC[C@]23C)OC1=O`, the Activity entry in data set [1] is “Non-Toxic”. In addition, the outcome in data set [2], in data set [3], in data set [4], in data set [5] and in data set [6] was inactive.
Consider `C[C@H]1C(=O)O[C@@H]([C@](C)(O)[C@H]2CC[C@@]3(O)[C@@H]4CC=C5CC=CC(=O)[C@]5(C)[C@H]4CC[C@]23C)[C@@H](O)[C@@H]1CO`, for which the Activity result in data set [1] is given as “Non-Toxic”. The result in data set [2], in data set [3], in data set [4], in data set [5] and in data set [6] was inactive.
With `CO[C@]12CC=CC(=O)[C@]1(C)[C@H]1CC[C@]3(C)[C@](O)([C@@](C)(O)[C@H]4CC(C)=C(C)C(=O)O4)CC[C@@]3(O)[C@@H]1C[C@H]2O`, the Activity result in data set [1] is “Non-Toxic”. The outcome in data set [2], in data set [3], in data set [4], in data set [5] and in data set [6] was inactive.
